Laboratory results reported in ChEMBL document CHEMBL4706563, “Triphenylethylene analogues: Design, synthesis and evaluation of antitumor activity and topoisomerase inhibitors” (Eur J Med Chem, 2020).
Activity calls are given as the source filed them. No cut-off for these calls is given here.

Legend:
SF-268 = assay: Antiproliferative activity against human SF-268 cells assessed as growth inhibition at 10 uM relative to control; format: functional; details: read-out: GI
How it was run: (§1)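 Single-dose screen run by the US National Cancer Institute across its 60-human tumour cell line panel. Each compound was tested at one concentration. Percent growth inhibition was recorded for each cell line.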

HT-29 = assay: Antiproliferative activity against human HT29 cells assessed as growth inhibition at 10 uM relative to control; format: functional; details: read-out: GI; how it was run: as §1
LOX IMVI = assay: Antiproliferative activity against human LOX IMVI cells assessed as growth inhibition at 10 uM relative to control; format: functional; details: read-out: GI; how it was run: as §1
UO-31 = assay: Antiproliferative activity against human UO-31 cells assessed as growth inhibition at 10 uM relative to control; format: functional; details: read-out: GI
How it was run: (§2)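 NCI 60 human tumour cell line panel screen. Compounds tested at a single dose and growth inhibition (%) determined for each line.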

RPMI-8226 = assay: Antiproliferative activity against human RPMI-8226 cells assessed as growth inhibition at 10 uM relative to control; format: functional; details: read-out: GI; how it was run: as §1
SF-295 = assay: Antiproliferative activity against human SF-295 cells assessed as growth inhibition at 10 uM relative to control; format: functional; details: read-out: GI; how it was run: as §1
SK-MEL-2 = assay: Antiproliferative activity against human SK-MEL-2 cells assessed as growth inhibition at 10 uM relative to control; format: functional; details: read-out: GI; how it was run: as §1
MDA-MB-468 = assay: Antiproliferative activity against human MDA-MB-468 cells assessed as growth inhibition at 10 uM relative to control; format: functional; details: read-out: GI; how it was run: as §1
SK-MEL-28 = assay: Antiproliferative activity against human SK-MEL-28 cells assessed as growth inhibition at 10 uM relative to control; format: functional; details: read-out: GI; how it was run: as §2
UACC-62 = assay: Antiproliferative activity against human UACC-62 cells assessed as growth inhibition at 10 uM relative to control; format: functional; how it was run: as §2
A549 = assay: Antiproliferative activity against human A549 cells assessed as growth inhibition at 10 uM relative to control; format: functional; details: read-out: GI; how it was run: as §1
TK-10 = assay: Antiproliferative activity against human TK-10 cells assessed as growth inhibition at 10 uM relative to control; format: functional; details: read-out: GI; how it was run: as §2
HCC 2998 = assay: Antiproliferative activity against human HCC 2998 cells assessed as growth inhibition at 10 uM relative to control; format: functional; details: read-out: GI; how it was run: as §1
[1] = Antiproliferative activity against human colon cancer cells; format: functional; details: Colon cancer cell line
MDA-MB-435 = assay: Antiproliferative activity against human MDA-MB-435 cells assessed as growth inhibition at 10 uM relative to control; format: functional; details: read-out: GI; how it was run: as §1
DU-145 = assay: Antiproliferative activity against human DU-145 cells assessed as growth inhibition at 10 uM relative to control; format: functional; details: read-out: GI; how it was run: as §1
SN12C = assay: Antiproliferative activity against human SN12C cells assessed as growth inhibition at 10 uM relative to control; format: functional; details: read-out: GI; how it was run: as §2
NCI-H226 = assay: Antiproliferative activity against human NCI-H226 cells assessed as growth inhibition at 10 uM relative to control; format: functional; details: read-out: GI; how it was run: as §1
MCF7 = assay: Antiproliferative activity against human MCF7 cells assessed as growth inhibition at 10 uM relative to control; format: functional; details: read-out: GI; how it was run: as §1
OVCAR-8 = assay: Antiproliferative activity against human OVCAR-8 cells assessed as growth inhibition at 10 uM relative to control; format: functional; details: read-out: GI; how it was run: as §1
HEK293 [2] = assay: Cytotoxicity against human HEK293 cells at 10^-6 M incubated for 24 hrs by MTT assay relative to control; format: cell-based; details: hek293, 24 h, 1 µM
How it was run: (§3)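 HEK293 cells grown in low-glucose DMEM with 10% FBS, glutamine, penicillin/streptomycin at 37 °C, 5% CO2. Cells exposed to compound at 10^-4 to 10^-8 M for 24 h at 37 °C. MTT from 5 mg/mL stock added for 4 h at 37 °C in dark. Formazan dissolved in DMSO and read at 570 nm. % toxicity calculated relative to medium-only control wells. Three experiments, each in triplicate.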

HEK293 [3] = assay: Cytotoxicity against human HEK293 cells at 100 uM incubated for 24 hrs by MTT assay relative to control; format: cell-based; details: hek293, 24 h; how it was run: as §3
HEK293 [4] = assay: Cytotoxicity against human HEK293 cells at 10^-7 M incubated for 24 hrs by MTT assay relative to control; format: cell-based; details: hek293, 24 h, 0.1 µM; how it was run: as §3
HEK293 [5] = assay: Cytotoxicity against human HEK293 cells at 10^-8 M incubated for 24 hrs by MTT assay relative to control; format: cell-based; details: hek293, 24 h, 0.01 µM; how it was run: as §3
HEK293 [6] = assay: Cytotoxicity against human HEK293 cells at 10^-5 M incubated for 24 hrs by MTT assay relative to control; format: cell-based; details: hek293, 24 h, 10 µM; how it was run: as §3
HEK293 [7] = assay: Cytotoxicity against human HEK293 cells at 10^-4 M incubated for 24 hrs by MTT assay relative to control; format: cell-based; details: hek293, 24 h, 100 µM; how it was run: as §3

Compound	inhibition of growth at 10 µM (HT-29) [%]	inhibition of growth at 10 µM (LOX IMVI) [%]	inhibition of growth at 10 µM (UO-31) [%]	inhibition of growth at 10 µM (RPMI-8226) [%]	inhibition of growth at 10 µM (SF-295) [%]	inhibition of growth at 10 µM (SK-MEL-2) [%]	inhibition of growth at 10 µM (MDA-MB-468) [%]	inhibition of growth at 10 µM (SK-MEL-28) [%]	inhibition of growth at 10 µM (A549) [%]	inhibition of growth at 10 µM (TK-10) [%]	inhibition of growth at 10 µM (HCC 2998) [%]	GI50 [1] [nM]	TGI [1] [µM]	inhibition of growth at 10 µM (MDA-MB-435) [%]	inhibition of growth at 10 µM (DU-145) [%]	inhibition of growth at 10 µM (SN12C) [%]	inhibition of growth at 10 µM (NCI-H226) [%]	inhibition of growth at 10 µM (MCF7) [%]	inhibition of growth at 10 µM (OVCAR-8) [%]	also measured
CC/C(=C(\c1ccccc1)c1ccc(OCCN(C)C)cc1)c1ccccc1 [TAMOXIFEN]	-11.2	-43.9	59.7	-28.3	59.8	31.5	-13.3	88.7	50.2	48.1	83.7	1880	5.96	62.2	34.6	52.3	7.5	-10.3	39.5	inhibition of growth at 10 µM (SF-268): 43.3%; growth inhibition (GI) (UACC-62): inactive
C/C(=C(/c1ccccc1)c1ccc(OCC(O)CNCCN2CCOCC2)cc1)c1ccccc1 (stereo not drawn)	96.8	81.3	30.8	79.8	28.8	5.09	46.9	-86.2	29.2	26.5	-59.6	2060	5.51	-63.8	32.2	23.9	3.88	55.4	21.8	Activity (HEK293 [2]): 7.04%; Activity (HEK293 [3]): 20%; Activity (HEK293 [4]): 5.43%; inhibition of growth at 10 µM (UACC-62; read-out: GI): 37.3%; Activity (HEK293 [5]): 4.74%; Activity (HEK293 [6]): 13.73%; LC50 [1]: 13.8 µM; Activity (HEK293 [7]): 15.82%
